From ChEMBL document CHEMBL3779827, “A new series of 2-phenol-4-aryl-6-chlorophenyl pyridine derivatives as dual topoisomerase I/II inhibitors: Synthesis, biological evaluation and 3D-QSAR study” (Eur J Med Chem, 2016)
Structures can show the parent of a compound that is named as a salt.

Legend:
[1] = Cytotoxicity against human DU145 cells after 48 hrs by CCK8 assay; settings: DU-145, 48 h
[2] = Cytotoxicity against human HCT15 cells after 48 hrs by CCK8 assay; assay type: functional, cell-based; settings: HCT-15, 48 h
Procedure, shortened: (§1)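 IC50 values are reported in micromolar. Adriamycin, etoposide and camptothecin served as positive controls.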

[3] = tested on: HeLa; assay: Cytotoxicity against human HeLa cells after 48 hrs by CCK8 assay; assay type: functional, cell-based; procedure, shortened: as §1

| SMILES | IC50 [1] [nM] | IC50 [2] [nM] | IC50 [3] [nM] |
| --- | --- | --- | --- |
| CC[C@@]1(O)C(=O)OCc2c1cc1n(c2=O)Cc2cc3ccccc3nc2-1 [CAMPTOTHECIN] | 20 | 2820 | 180 |
| COc1cccc2c1C(=O)c1c(O)c3c(c(O)c1C2=O)C[C@@](O)(C(=O)CO)C[C@@H]3O[C@H]1C[C@H](N)[C@H](O)[C@H](C)O1 [DOXORUBICIN HYDROCHLORIDE] | – | 1230 | – |
| COc1cc([C@@H]2c3cc4c(cc3[C@@H](O[C@@H]3O[C@@H]5CO[C@@H](C)O[C@H]5[C@H](O)[C@H]3O)[C@H]3COC(=O)[C@H]23)OCO4)cc(OC)c1O [ETOPOSIDE] | 2090 | 18900 | – |
